pKd: −log10 of the molar value. Peptide text beside a SMILES is read from it.
How the values were obtained:
[1] = Binding affinity to fragment antigen binding portion of mouse-human chimeric 93F3 antibody assessed as relative signal by ELISA
Summary of the method: (§1)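 Antibody 93F3 coated on microtiter wells (1 µg/25 µL PBS, 37 °C 1 h), blocked with 3% BSA/PBS at 37 °C 1 h. Phage culture supernatant was added with diketone (final 10 µM, from 20 µM in 1% DMSO/PBS) or PBS alone, then incubated 37 °C 1 h. Wells washed with water; bound phage detected with anti-M13–HRP plus ABTS/H2O2, A405.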

[2] = Binding affinity to fragment antigen binding portion of mouse-human chimeric 93F3 antibody assessed as relative signal by ELISA in presence of 10 uM 5-{[4-(3,5-dioxohexyl)phenyl]amino}-5-oxopentanoic acid; summary of the method: as §1
[3] = Binding affinity to fragment antigen binding portion of mouse-human chimeric 93F3 antibody assessed as relative signal by ELISA in presence of 10 uM 6-(4-nitrophenyl)hexane-2,4-dione; summary of the method: as §1
[4] = Binding affinity to fragment antigen binding portion of mouse-human chimeric 93F3 antibody assessed as relative signal by ELISA in presence of 10 uM 2-acetylcyclohexanone; summary of the method: as §1
[5] = Binding affinity to mouse-human chimeric antibody 93F3

| Activity [1] | Activity [2] | Activity [3] | Activity [4] | pKd [5] | Compound |
| --- | --- | --- | --- | --- | --- |
| 0.1 | 1 | 0.1 | 0.1 | – | CC(C)C[C@H](NC(=O)[C@H](Cc1c[nH]c2ccccc12)NC(=O)[C@H](Cc1cnc[nH]1)NC(=O)[C@@H](NC(=O)[C@H](Cc1ccccc1)NC(=O)[C@@H]1CCCN1C(=O)[C@@H](NC(=O)[C@@H](N)CS)[C@@H](C)O)[C@@H](C)O)C(=O)N[C@@H](CS)C(=O)O (H-CTPFTHWLC-OH) |
| 0.2 | 1 | 0.2 | 0.2 | – | CC(C)C[C@H](NC(=O)[C@H](C)NC(=O)[C@H](Cc1cnc[nH]1)NC(=O)[C@@H](NC(=O)[C@H](CC(C)C)NC(=O)[C@@H]1CCCN1C(=O)[C@H](CO)NC(=O)[C@@H](N)CS)[C@@H](C)O)C(=O)N[C@@H](CS)C(=O)O (H-CSPLTHALC-OH) |
| – | – | – | – | 6.00 | CC(=O)CC(=O)CCc1ccccc1 |
| 0.2 | 0.1 | 0.1 | 1 | – | C[C@H](O)[C@H](NC(=O)[C@@H]1CCCN1C(=O)[C@H](Cc1ccccc1)NC(=O)[C@H](Cc1c[nH]c2ccccc12)NC(=O)[C@H](Cc1c[nH]c2ccccc12)NC(=O)[C@@H]1CCCN1C(=O)[C@@H](N)CS)C(=O)N[C@@H](CCC(N)=O)C(=O)N[C@@H](CS)C(=O)O |
| 1 | 0.1 | 0.2 | 0.7 | – | H-QVPWSYLANGLL-OH |
| 1 | 0.1 | 0.2 | 0.8 | – | CC(C)C[C@H](NC(=O)[C@H](Cc1cnc[nH]1)NC(=O)[C@H](Cc1c[nH]c2ccccc12)NC(=O)[C@@H]1CCCN1C(=O)[C@@H](N)CS)C(=O)N[C@@H](CC(C)C)C(=O)N1CCC[C@H]1C(=O)N[C@@H](Cc1ccccc1)C(=O)N[C@@H](CS)C(=O)O (H-CPWHLLPFC-OH) |
| 1 | 0.1 | 0.1 | 0.7 | – | CC(C)C[C@@H](NC(=O)[C@H](Cc1ccc(O)cc1)NC(=O)[C@@H](N)Cc1c[nH]c2ccccc12)C(=O)N1CCC[C@H]1C(=O)N[C@@H](CC(=O)O)C(=O)N[C@@H](CC(N)=O)C(=O)N1CCC[C@H]1C(=O)N[C@@H](CO)C(=O)N[C@H](C(=O)N[C@@H](Cc1c[nH]c2ccccc12)C(=O)N[C@@H](Cc1cnc[nH]1)C(=O)N[C@H](C(=O)O)[C@@H](C)O)[C@@H](C)O |

— ChEMBL document CHEMBL1150373, “Selection of phage-displayed peptides that bind to a particular ligand-bound antibody” (Bioorg Med Chem, 2008)
